LEDGF integ inh: blocks HIV-1 LEDGF/p75-dependent DNA integration; TR-FRET IN-LEDGF/p75 DNA integration, Eu/Cy5; inhibition, % at 3.7 µM; 370,000 tested, 0.64% active; AID 743269;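 active means inhibition above the screen-wide mean plus 3 SD, cut at about 13% in these data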;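 further: signal is the Cy5 over europium emission ratio at 671 and 618 nm; 0% = plate median of compound wells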
mABHD4 FP: ABHD4 (mouse) inhibition, primary FP screen. purified mABHD4, FP-Rh probe fluorescence polarization. inhibition, % at 8.92 µM. 370,000 tested, 0.54% active. AID 720543;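 active means inhibition exceeding the mean over every tested compound plus 3 SD, cut at about 30% in these data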;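 further: 0% = plate median of compound wells and 100% = S159A mutant with DMSO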
Target sequence (Q8VD66 whole entry, looked up): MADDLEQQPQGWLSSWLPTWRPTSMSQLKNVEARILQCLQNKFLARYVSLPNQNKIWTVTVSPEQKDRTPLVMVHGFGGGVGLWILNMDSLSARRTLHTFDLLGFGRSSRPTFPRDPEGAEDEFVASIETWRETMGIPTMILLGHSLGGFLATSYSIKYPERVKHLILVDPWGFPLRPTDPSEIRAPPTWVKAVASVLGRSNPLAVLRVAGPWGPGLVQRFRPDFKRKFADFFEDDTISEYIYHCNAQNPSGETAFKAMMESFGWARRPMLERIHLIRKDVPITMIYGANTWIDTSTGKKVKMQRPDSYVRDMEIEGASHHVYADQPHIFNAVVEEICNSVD
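assay system = mABHD4 protein | compound dosing = single nominal dose of 8.92 µM, 0.89% DMSO final | read-out basis = percent inhibition of probe binding, normalized to plate controls | schedule = Enzyme–compound pre-incubation 45 min, then probe 60 min, both 25 °C | detection = fluorescence polarization, excitation 525 nm, emission 598 nm, BODIPY TMR filters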
DAGLB inh: blocks human DAGLB lipase activity; Q8NCG7; HEK293T DAGLB membrane lysate, EnzChek fluorogenic substrate; inhibition, % at 5.17 µM; 340,000 tested, 0.059% active; AID 504411; in the data active means inhibition above about 34%;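 further: 0% = enzyme with vehicle and 100% = wells lacking enzyme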
rCAG RNA binder: molecules binding r(CAG) RNA repeats; r(CAG) RNA repeat, TO-PRO-1 dye displacement fluorescence; 370,000 tested, 1.3% active; inhibition, % at 3 µM;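 active means inhibition above the plate cutoff, the mean of all test compounds on that plate plus 3 SD, cut at about 35% in these data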;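 further: 0% = DMSO alone and 100% = 100 µM mitoxantrone as full dye displacement; higher means more dye released from RNA so lower well fluorescence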
HTRA1 inhibitor: inhibitors of human serine peptidase HTRA1 | Q92743 | recombinant HTRA1, FP-rhodamine activity-based probe, fluorescence polarization | inhibition, % at 5.96 µM | 340,000 tested, 0.5% active | AID 504803; in the data active means inhibition above about 36%;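 further: 0% = enzyme with DMSO and 100% = wells lacking enzyme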
PRMT1 FP inh: blocks human protein arginine methyltransferase 1 | inhibition, % at 2.79 µM | recombinant PRMT1, activity-based probe fluorescence polarization | Q99873 | 370,000 tested, 1.3% active;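 active means inhibition above about 21% made by adding two undisclosed values, limit read from the data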
mABHD4 conf: ABHD4 (mouse) inhibition, FP confirmation; shares compounds with mABHD4 FP; purified mABHD4, FP-Rh probe fluorescence polarization; inhibition, % at 8.92 µM; 1,800 tested, 55% active;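 active means mean inhibition across replicates above the hit cutoff set in the primary screen, cut at about 30% in these data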;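 further: 0% = wild-type ABHD4 with DMSO and 100% = catalytically dead S159A mutant with DMSO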
Starred values were filed as active, the others as inactive; . = no result shown; ! = not confirmed by another sample. A selection: hits, their analogues and other compounds. The true share with any hit is near 3.2%.

SMILES | LEDGF integ inh | mABHD4 FP | DAGLB inh | rCAG RNA binder | HTRA1 inhibitor | PRMT1 FP inh | mABHD4 conf
Cc1ccc(S(=O)(=O)Nc2nc(C)c(C(=O)NNS(=O)(=O)c3ccccc3)s2)cc1 | -3 | 11 | 2 | 14 | 9 | 0 | .
Nc1nc2ncccn2c1-c1ccc(F)c(F)c1 | 2 | 4 | . | 1 | . | -1 | .
CCC(C)Sc1cccc(-c2nc3cc(C)ccn3c2NC2CCCCC2)c1 (configuration not stated) | 2 | 39* | -16 | -2 | -8 | 0 | 52*
COc1ccc(OC)c(N=C2C(=O)Nc3ccccc32)c1 | 1 | 4 | 0 | -1 | 9 | 2 | .
C(=N\Nc1nc2ccccc2[nH]1)/c1ccccn1 | -3 | 34* | 4 | 2 | 34 | 2 | 32*
Cc1ccc(-c2cc(NC(=O)Cc3c(C)[nH]c4ccccc34)ccc2Nc2cccnc2)cc1 | -2 | 32* | . | 12 | . | 5 | 37*
Cc1ccccc1-c1nnc2n1N=C(c1ccc(O)c(O)c1)CS2 | -4 | 32* | . | 10 | . | 14 | 21
O=C(O)c1ccc(Cl)c(S(=O)(=O)Nc2ccccc2Cc2ccccc2)c1 | 1 | 30* | 6 | 25 | -9 | 2 | 28
CCN(CC)c1ccc(/C=N/Nc2nc3ccccc3[nH]2)c(O)c1 | -5 | 31* | 2 | 16 | 17 | 0 | 80*
CN1CCc2cccc3c2C1Cc1ccc(O)c(O)c1-3 (configuration not stated) | 3 | 53* | 2 | 3 | 36 | 47* | 1
O=C(Nc1ccccc1Cl)NN1CCCCCC1 | -3 | 48* | -3 | -2 | -15 | 3 | 52*
Cc1cccc(/C=N/c2sc3c(c2C#N)CCN(Cc2ccccc2)C3)c1O | 3 | 2 | -4 | 9 | -1 | 1 | .
COC(=O)C(N)Cc1ccc(O)c(O)c1 (configuration not stated) | 4 | 20 | -3 | 3 | 4 | 20 | .
COc1ccc(OC)c(NC(=O)C2(C)CCN2Cc2ccccc2OC(F)F)c1 (configuration not stated) | -1 | -10 | . | -1 | . | 1 | .
CSC1=NSC2=NC(=O)/C(=C\c3cccs3)C(=N)N12 | 5 | -7 | 8 | 13 | -4 | 1 | .
CNC(=O)c1ccc(-c2sc3nc(N4CCOCC4)c4c(c3c2N)CCCC4)o1 | -1 | 32* | 6 | 13 | 12 | 8 | 27
Cc1cc(NCc2ccccn2)n2ncc(-c3ccccc3)c2n1 | 0 | 45* | -5 | 1 | 12 | 1 | 47*
COc1ccc2c(c1)Sc1ccc(Cl)cc1N2 | -1 | 34* | . | . | . | 12 | 34*
CCN(CC)S(=O)(=O)c1ccc(O)c(C(=O)OCC(=O)N2c3ccccc3CC2C)c1 (configuration not stated) | 2 | 56* | -2 | 9 | -10 | -11 | 58*
CCOC(=O)c1oc2ccccc2c1COC(=O)CNC(=O)c1ccccc1F | -5 | 5 | -1 | 2 | -10 | 0 | .
O=C1c2ccccc2-c2c1cccc2C(=O)N1CCN(C(=O)c2ccco2)CC1 | -2 | -2 | 2 | 5 | 7 | 3 | .
O=C(CSc1nnc(C2CC2)n1CC1CCCO1)Nc1cccc(Cl)c1 (configuration not stated) | -4 | 0 | 0 | -2 | 5 | 0 | .
COCCN=c1scc(-c2ccc3c(c2)NC(=O)CO3)n1/N=C(\C)c1ccc(O)cc1 | 0 | 12 | 4 | 2 | 10 | -4 | .
CCC(=O)NC(c1ccco1)c1cc(Br)c2cccnc2c1O (configuration not stated) | -9 | 20 | . | 12 | . | -6 | .
CN(C(=O)C1CCCO1)c1nnc(-c2ccccn2)s1 (configuration not stated) | 0 | 5 | 1 | 0 | 6 | 0 | .
SMILES | LEDGF integ inh | mABHD4 FP | DAGLB inh | rCAG RNA binder | HTRA1 inhibitor | PRMT1 FP inh | mABHD4 conf
Cc1nc(C)c(-c2csc(Nc3ccc(S(N)(=O)=O)cc3)n2)s1 | -5 | 3 | -3 | 5 | 1 | 4 | .
CC(C)CC(=O)Nc1ccc(C(=O)COC(=O)C2=COCCO2)cc1 | 1 | 95* | -4 | -4 | -6 | 7 | 5
CCCCCn1c(CN2CCN(C)CC2)nc2c1c(=O)n(C)c(=O)n2C | 2 | 30* | -2 | -1 | 5 | -4 | -16
C=CCN1C(=O)[C@@H](CC(=O)NCCCOCCCC)[C@]2(C(=O)OC)CCCCC=C12 | 1 | 2 | . | -2 | . | -2 | .
COc1ccccc1N1CCN(CCCCOc2ccc(C)cc2C)CC1 | 1 | 31* | -16 | -6 | 3 | 4 | 17
CCOc1cc(N2CCOCC2)c(OCC)cc1NC(=O)CN1CCc2ccccc2C1 | -1 | 31* | 1 | -2 | 5 | 9 | 15
Fc1ccccc1-c1ccc(/C=N/Nc2nc3ccccc3[nH]2)o1 | 11 | 40* | 0 | 18 | 18 | 2 | 46*
Nc1ccc2nn(-c3ccccc3)nc2c1 | 10 | 6 | 3 | 23 | 6 | 8 | .
O=C(N1CCCC1)n1ncc(-c2ccc(-c3ccccc3)cc2)n1 | 0 | 47* | . | . | . | 2 | 42*
COc1ccc(C(CNC(=O)c2cc(S(=O)(=O)NCc3ccco3)ccc2C)N(C)C)cc1 (configuration not stated) | 0 | 5 | -1 | 0 | 0 | -2 | .
COc1ccc(N2C(=O)CC(NCc3ccncc3)C2=O)cc1 (configuration not stated) | 4 | -6 | 2 | 16 | -2 | 8 | .
Cc1ccn2c(NC3CCCCC3)c(-c3cccc(SC4CCCCC4)c3)nc2c1 | 3 | 31*! | -19 | 11 | -15 | 2 | 25
Nc1c(-c2ccc(C(F)(F)F)cc2)nc2ncccn12 | 3 | 38* | . | 1 | . | 1 | 10
O=C(COc1ccccc1)N(Cc1cccs1)C1CCS(=O)(=O)C1 (configuration not stated) | -1 | -8 | -1 | 0 | -2 | -1 | .
O=S(=O)(N=C1C=CC(=NS(=O)(=O)c2ccccc2)c2ccccc21)c1ccccc1 | 9 | 64* | 6 | 32 | -2 | 17 | 76*
CCCCNC(=O)Cn1nnc(-c2ccccc2)c1COc1ccc(C(C)=O)cc1 | -4 | -2 | . | 0 | . | 4 | .
Cc1[nH]c2c(ccc3ccccc32)c1C1C(CCN)C1(C)C (configuration not stated) | -5 | 30* | 4 | 18 | 24 | 1 | 47*
CCC(=O)N(Cc1ccco1)c1nc(-c2cc(OC)ccc2OC)cs1 | -6 | 49* | -6 | 4 | 8 | -1 | 58*
COc1ccc(S(=O)(=O)N2N=C(c3ccc(NS(C)(=O)=O)cc3)CC2c2ccco2)cc1 (configuration not stated) | 2 | 7 | 2 | 9 | -2 | 7 | .
